The values that follow come from ChEMBL document CHEMBL4513216, “Probing the Open Global Health Chemical Diversity Library for Multistage-Active Starting Points for Next-Generation Antimalarials” (ACS Infect Dis, 2020).

Molecules are shown by their SMILES.

The data set can be described thus: Toxicity liver stage against HepG2, at 10uM. It counts as cell-based. On the set-up: test concentration 10 uM, cell line HepG2-A16-CD81EGFP. To be noted: human, HepG2-A16-CD81EGFP cells; read-out: INHIBITION
In a few lines: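 Uninfected HepG2-A16-CD81EGFP cells, 3 × 10^3 per well, 1536-well, plated on prespotted compound at 10 μM final, parasite-free screening media added to match infected plates; puromycin 10 μM positive, DMSO 0.5% negative; run in parallel with 48 h PbLuc assay at 37 °C, 5% CO2; viability by CellTiter-Glo luminescence, normalized to controls.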
For `COc1ccc(OCCCNC(=O)NCc2csc(C)n2)cc1`, the cytotoxicity at 10 µM was -7.54%. As for `CNCC[C@H]1CC(C)(C)Oc2ccc(OC)cc21`, the cytotoxicity at 10 µM was 0.942%. With `c1cnc(N2CC[C@@H]3[C@@H]2CCN3Cc2cccs2)nc1` the figure was 3.91%; with `O=C(CCS(=O)(=O)c1ccccc1)N1CCCC(n2cccn2)C1` (stereo not given), -14.7%. For `O=C(c1cnccn1)N1CCc2ncnc(-c3cccnc3)c2CC1` the value was -3.8%; for `O=C(Nc1nc(-c2ccccc2)ns1)N1CCC(F)CC1`, -137%. For `CC1CN(C)CCN1C(=O)c1ccn(-c2cccc(F)c2)n1` (stereo not given) the value was -1.87%. Regarding `CC(Cn1cccn1)NC(=O)Cc1cccs1` (stereo not given), the cytotoxicity at 10 µM was determined as 4.93%.

Take `Cc1ccsc1CN(C)C(=O)c1ccc(N2CCOCC2)c(F)c1`: the cytotoxicity at 10 µM was 11.1%. With `CN1CCO[C@@H]2CN(C(=O)COc3cccc(Cl)c3)C[C@@H]2C1` the figure was -9.58%; with `CCc1ccc(CN2CCNC(C(=O)N3CCN(C)CC3)C2)o1` (stereo not given), -0.891%; with `COc1ccc(CNCC2CNc3ccnn3C2)cn1` (stereo not given), -3.84%. For `CCC(C)NC(=O)c1cccc(CNCc2csc(C(C)C)n2)c1` (stereo not given) the value was 9.48%. `Cc1ncc(CN(C)c2nc3c(cnn3C(C)(C)C)c(=O)[nH]2)s1`: the cytotoxicity at 10 µM was -19.2%. With `CN(Cc1cccnc1)C1CC2(CCN(c3ccccn3)CC2)C1`, the cytotoxicity at 10 µM came to 2.86%. For `Cc1ccc(Oc2ncccc2CNC2CCOCC2)cn1` the value was -3.73%; for `CC(NC(=O)C1=NN(C)C(=O)CC1)c1ccc(Cl)cc1` (stereo not given), -20.7%.

Turning to `CC(C)S(=O)(=O)N1CCC(Cc2cccc(C(=O)O)c2)C1` (stereo not given), the cytotoxicity at 10 µM is 1.31%.

For `COc1ncccc1C(=O)N1CC[C@H]2C[C@@H](c3nccs3)O[C@@H]2C1`, the cytotoxicity at 10 µM is -0.123%. Regarding `Cc1ccc(S(=O)(=O)NC(=O)COc2cccc(C(N)=O)c2)s1`, the cytotoxicity at 10 µM is -12.7%. For `Cc1csc(CNC(=O)N2CCN(Cc3cc(C)on3)CC2)n1` the value was -5.49%. With `Cc1nc(CC(=O)N2CCCC2Cn2cccn2)cs1` (stereo not given) the figure was -11.2%; with `O=C(NC[C@@H]1CCCO1)c1cccnc1N1CCCC1c1ccccn1` (stereo not given in full), -1.08%; with `Cc1cc(C)cc(N2CCN(C(=O)CCN3C[C@H]4CC[C@@H]3C4)CC2=O)c1`, -4.76%. Regarding `CCN(CC)Cc1ccccc1NC(=O)N(C)Cc1ccccc1O`, the cytotoxicity at 10 µM was -1.57%.

On to `Cc1ccc(-n2cnnn2)cc1NCC(=O)Nc1cc(F)ccc1F`, for which the cytotoxicity at 10 µM is 6.23%. Turning to `C/C=C(\C)CN1C[C@H](NC(=O)c2cc[nH]c2C)[C@@H](C2CC2)C1`, the cytotoxicity at 10 µM turned out to be 4.96%. For `Cc1noc([C@H]2C[C@@H]3CCN(CC4CC4)C[C@H]3O2)n1` the value was -7.23%. On to `COCCN(CCOC)C(=O)c1c[nH]nc1-c1cccc(F)c1`, for which the cytotoxicity at 10 µM was -0.25%. With `Cc1cccnc1N1CCN(C(=O)C(C)n2ccnc2C(C)C)CC1` (stereo not given) the figure was -10.3%; with `CCc1nc(C2CCCN2c2ncc(C(N)=O)cc2Cl)no1` (stereo not given), -3.99%; with `CCCC(=O)N1CC[C@@H]2[C@H](CC1)N(Cc1cccc(C)n1)CCS2(=O)=O`, -2.88%. With `Cc1nnc(CN(C)CCc2nc(-c3cccc(Cl)c3)no2)n1C` the figure was 2.53%; with `CNC(=O)[C@@H]1C[C@H]2CN(Cc3nccs3)C[C@H]2N1C`, 7.73%.

`Cc1ccn(-c2ccc(NCc3ccnc(N4CCCCC4)c3)nn2)n1`: the cytotoxicity at 10 µM is -0.715%.

On to `Cc1noc(CNc2cc3c(cc2Cl)OCCCO3)n1`, for which the cytotoxicity at 10 µM is -1.49%. For `CCCS(=O)(=O)N1C[C@H]2OC(=O)N(CCc3cccc(Cl)c3)[C@H]2C1` the value was -2.12%.

Take `Cc1nnn2c1COCC(CNC(=O)c1cnoc1C)C2` (stereo not given): the cytotoxicity at 10 µM is -2.69%.

For the molecule `CC(C)c1noc(C(C)N2CCN(CCc3ccncc3)CC2)n1` (stereo not given), the cytotoxicity at 10 µM was 2.16%. For `CCc1nc(C2CCCN(C(=O)c3ccc(OC(C)C)nc3)C2)no1` (stereo not given) the value was 3.25%; for `O=C(NCCOCCO)c1cnc(-c2ccccc2)nc1O`, 0.701%; for `CC(=O)N1CCC(NC(=O)Cc2csc(C(C)(C)C)n2)CC1`, -8.41%. For `COc1ccc2c(c1)CCCC2CC(=O)NCC(=O)O` (stereo not given) the value was -4.31%; for `O=C(NC[C@H]1OC[C@@H](NC2CCNCC2)[C@@H]1O)C1CCCC1`, -10.5%; for `Cc1cc(Cl)cc(C)c1CNC1CCN(CC(=O)N(C)C)CC1`, -1.51%. For `CCC(=O)NCC(=O)NCc1cc(Br)ccc1OC(F)F` the value was 17.5%. Turning to `Cc1cc2nc(C(C)C)cc(NC(C)c3nncn3C)n2n1` (stereo not given), the cytotoxicity at 10 µM was found to be 2.83%.

Turning to `Cc1nc(CCCNC(=O)c2c(F)cc(F)cc2F)n[nH]1`, the cytotoxicity at 10 µM is -4.31%. With `CC1COCCN1Cc1nc(-c2cccc(C(F)(F)F)c2)no1` (stereo not given) the figure was -13.9%; with `COCC(=O)N(Cc1cccnc1)CC1CCCN(C2CCCCC2)C1` (stereo not given), 1.72%; with `CC(C)CC(=O)N1CC(=O)c2sc(Nc3ccc(F)cc3)nc2C1`, -2.28%.

Consider `CCOCCN1CCN(Cc2nc(C3CC3)no2)CC1CC` (stereo not given), for which the cytotoxicity at 10 µM was -5.75%. For `O=c1cc(N2CCCC2)cnn1CCc1cccc(F)c1` the value was -12.8%; for `COc1ncccc1CNCc1c(C(C)C)nn(C)c1N(C)C`, -5.91%; for `O=C(CNCCn1cccn1)NCC1(c2ccccc2)CCC1`, -26.7%. With `CC(C)COCC(NC(=O)c1cccnc1)c1ccco1` (stereo not given) the figure was -12.1%; with `Cc1nn(C)cc1CN1CCCC(n2c(=O)oc3ccc(Cl)cc32)C1` (stereo not given), 4.88%; with `O=C(Nc1nncs1)N1CCC(CCc2ccc(O)cc2)CC1`, 6.81%. For `CSCCC(CO)NC(=O)c1sc(-c2ccccc2Cl)nc1C` (stereo not given), the cytotoxicity at 10 µM was found to be 1.11%.

Turning to `O=C(Nc1cc(-c2cccnc2)no1)C1CCC1`, the cytotoxicity at 10 µM was found to be 2.82%. For `Cc1nc(C2CCCN2C(=O)Cn2cncn2)no1` (stereo not given) the value was -2.51%; for `Cn1cccc1C(=O)N1C[C@@H](OCc2cccnc2)[C@H]2OCCC[C@H]21`, 7.06%; for `Cc1noc(C)c1-c1cc(C2CCNCC2)ccn1`, -16.6%. With `CN(Cc1cnn(C)c1)C(=O)CCS(=O)(=O)c1ccc2c(c1)OCCO2` the figure was -17%; with `Cn1c(Cn2ccnc2)nnc1C1CCCN(c2ncccn2)C1` (stereo not given), -6.33%. Take `CCC(=O)N1CCN(C(=O)Nc2cccc(C#N)c2)[C@H]2CS(=O)(=O)C[C@H]21`: the cytotoxicity at 10 µM was -46%.

Consider `CN(C(=O)c1ccc(Cl)c(S(C)(=O)=O)c1)c1ccccc1`, for which the cytotoxicity at 10 µM was -1.47%. With `CN(CCNc1cc(N2CCCC2CO)ncn1)Cc1ccccc1` (stereo not given) the figure was 15.7%; with `CC(=O)NC(C)C(=O)Nc1ccc(OCc2cccc(F)c2)cc1C` (stereo not given), 0.305%; with `CN1CCCC(CCC(=O)N2CCc3sc(C(=O)N(C)C)cc3C2)C1` (stereo not given), 1.42%.

As to `c1cc(CN2C[C@@H]3OCCN(CCN4CCCC4)[C@@H]3C2)co1`, the cytotoxicity at 10 µM was found to be 6.13%.

For the molecule `COc1cc(C)cc(C(C(=O)O)N(C)CCN2CCCC2)c1OC` (stereo not given), the cytotoxicity at 10 µM worked out at 0.712%. For `CCc1noc(C2CCCCN2C(=O)c2sccc2C)n1` (stereo not given) the value was 10.3%.

In the case of `Cc1cc(C(=O)NCc2ccccc2CN(C)Cc2ccco2)on1`, the cytotoxicity at 10 µM stood at 3.57%. For `CS(=O)(=O)N1CCCn2nc(CNc3cc(C#N)ccn3)cc2C1` the value was -8.5%; for `CCC(NC(=O)c1cccc2cc[nH]c12)C(=O)N1CCOCC1` (stereo not given), -13%; for `CC(CO)NC(=O)c1ccc(NCc2ccc(F)c(F)c2)cc1` (stereo not given), -5.89%. With `COc1ccc(S(=O)(=O)NCCCc2ccc(N(C)C)cc2)cc1F` the figure was -2.59%; with `O=C(c1cnccn1)N1CCN(Cc2cscn2)CC1`, -8.36%; with `COc1ccc(Cl)cc1C(C(=O)O)N1CCSCC1` (stereo not given), -10.8%. With `OCc1nnn2c1CN(Cc1cccnc1)CCC2` the figure was 10.1%. With `CCS(=O)(=O)c1ncc(CN2CCOCC2)n1CCCc1ccccc1`, the cytotoxicity at 10 µM came out at 7.57%. For `O=C(Nc1cccc2ccccc12)N1CCC(N2CCSCC2)CC1` the value was -1.86%. With `CCOC(=O)[C@@H]1[C@H]2CN(C(=O)OC)CCN2C[C@H]1c1ccccc1` the figure was 6.72%; with `CC(Oc1cccc(Cl)c1)C(=O)Nc1cnn(CCN(C)C)c1` (stereo not given), -12.5%; with `CCN(CC(=O)N(C)C)C(=O)C(C)(C)c1ccc2c(c1)OCCO2`, 1.22%.

`CCC(CC)N(C)S(=O)(=O)c1ccc(CCNC(C)=O)s1`: the cytotoxicity at 10 µM is -3.45%. For `CNc1cc(C)nc(C2COCCN2CCOc2ccc(F)cc2)n1` (stereo not given), the cytotoxicity at 10 µM was determined as 3.18%.

For the molecule `O=C(c1ccc(Cl)cc1)N1CCC(N2CCCCC2=O)CC1`, the cytotoxicity at 10 µM is 7.3%. `O=C(c1ccc(F)c(F)c1)N1CCCCC1c1nc[nH]n1` (stereo not given): the cytotoxicity at 10 µM was -7.47%. Consider `CS(=O)(=O)c1cccc(Cl)c1C(=O)NCCN1C(=O)CCC1=O`, for which the cytotoxicity at 10 µM was -1.19%. With `Cc1ccc(-n2nc3n(c2=O)CCN(C(=O)c2ccc(Cl)cc2)C3)cc1` the figure was 6.78%; with `CSc1ccc(C(C(=O)O)N2CCC(C(=O)N3CCCC3)CC2)cc1` (stereo not given), -3.45%; with `CC1CCCCN1C(=O)CN1CCN(c2ccc3nncn3n2)CC1` (stereo not given), 1.48%. For `CCCn1cc(C(=O)N2CCCC2(C)c2nc(C)cc(C)n2)cn1` (stereo not given) the value was 4.28%.
